PKA-R2B activ: activates the human PKA-R2B holoenzyme complex. P22694+P31323. PKA-R2B holoenzyme dissociation, Cy5-IP20 fluorescence polarization; R2B truncated from residue 108, S112A mutant; 0% DMSO only, 100% 113 µM cGMP. activation, % at 11.4 µM. 0.079% of 340,000 active;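 active = activation above a cutoff set at the mean over all compounds plus 3 SD, cut at about 18% in these data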;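 also: higher means more holoenzyme dissociation and a rise in polarization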
HKDC1 inh: inhibitors of human hexokinase HKDC1; recombinant HKDC1, G6PDH/diaphorase resazurin coupled fluorescence; 0.16% of 340,000 active; AID 493160; Q2TB90; inhibition, % at 20 µM;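 active = inhibition above about 35% when tested at 20 µM, limit read from the data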
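Test system: recombinant HKDC1 (HK5) hexokinase enzyme, produced in-house; Amount: enzyme 5 µg/mL final; Buffer or medium: Tris pH 8.0 buffer with MgCl2, Tween-20, BSA, BME; Reagent: glucose and ATP substrates; Doses: 20 µM test compound, 1% DMSO; Incubation: 90 min reaction incubation at room temperature, dark; Detection: resorufin fluorescence at 613 nm.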
ATG4B inh: ATG4B (human) cysteine protease inhibition. AID 504462. ATG4B cleavage of LC3-PLA2, NBD-HPC fluorescence, 1 h. 0.51% of 340,000 active. Q9Y4P1. inhibition, % at 8.33 µM; in the data active = inhibition above about 40%
Target sequence (Q9Y4P1 whole entry, looked up): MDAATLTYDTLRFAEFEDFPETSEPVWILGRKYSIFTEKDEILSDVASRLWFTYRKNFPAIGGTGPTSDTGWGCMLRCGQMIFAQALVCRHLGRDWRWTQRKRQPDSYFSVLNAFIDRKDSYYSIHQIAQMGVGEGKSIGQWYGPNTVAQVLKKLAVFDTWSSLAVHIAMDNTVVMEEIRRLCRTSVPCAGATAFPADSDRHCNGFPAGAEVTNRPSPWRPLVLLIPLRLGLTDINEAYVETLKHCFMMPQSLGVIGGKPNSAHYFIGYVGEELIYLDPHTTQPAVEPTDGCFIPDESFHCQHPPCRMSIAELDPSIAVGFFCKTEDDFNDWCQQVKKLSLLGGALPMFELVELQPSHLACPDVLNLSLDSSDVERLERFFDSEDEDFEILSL
PKA-R1A activ: activators of PKA-R1A complex; 0.083% of 340,000 active; PKA-R1A dissociation, Cy5-IP20 fluorescence polarization; scaled: DMSO 0%, 113 µM cGMP 100%; activation, % at 11.4 µM; P00514+P68181;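 active = percent activation above the mean of all tested compounds plus 3 SD, cut at about 19% in these data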;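 also: higher means more PKAc released from R1A so a rise in polarization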
T cell modulator: T cell immune modulation candidate. 2C CD8+ T cell-vesicle binding, flow cytometry; hits give low values. response (vesicle binding), % at 7 µM. 0.068% of 330,000 active. AID 2052;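 active = response, share of CD8 T cells binding vesicles, and their 90th percentile fluorescence all below set limits, cut at about 80% in these data, passing the limit was not always enough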;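 also: values below 100% mean blocked vesicle binding to the CD8+ T cells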
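System: murine 2C transgenic CD8+ T lymphocytes; also added: QL9-loaded Drosophila micro-vesicles; times: binding 1.5 h at 37 °C; measured by: flow cytometry, PE anti-B7-1 (FL2) versus Alexa647 anti-CD8 (FL8), PFA-fixed; control set: Peptide-free naked vesicles (low) and QL9 vesicles with 0.7% DMSO vehicle (high)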
PfG6PD inh: PfG6PD (Plasmodium falciparum) enzyme inhibition | AID 504690 | PfGluPho enzyme, NADPH resazurin-diaphorase fluorescence | inhibition, % at 20 µM | 0.78% of 350,000 active;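 active = inhibition reaching at least a set limit at 20 µM in the primary screen, cut at about 59% in these data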
PfGluPho conf: confirmation of Plasmodium falciparum G6PD inhibitors | shares compounds with PfG6PD inh | recombinant PfGluPho, NADPH-diaphorase-resazurin fluorescence | inhibition, % at 20 µM | 34% of 2,400 active;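 active = inhibition of at least 50% at 20 µM in any single replicate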
Diaph ctr 10uM: inhibits diaphorase or oxidizes, flagging false PfG6PD hits | 39% of 820 active | shares compounds with PfG6PD inh | diaphorase-coupled resazurin reduction, fluorescence, NADPH 10 uM | inhibition, % at 20 µM;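 active = average inhibition reaching 50% or more with the compound at 20 µM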;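 also: resorufin red fluorescence formed as diaphorase reduces resazurin using NADPH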
Diaph ctr 30uM: inhibits diaphorase or oxidizes, flagging false PfG6PD hits | inhibition, % at 20 µM | AID 504863 | shares compounds with PfG6PD inh | Diaphorase/resazurin coupled assay, resorufin fluorescence, 30 uM NADPH | 29% of 820 active;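 active = inhibition averaging 50% or more, tested at 20 µM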
A number is an active result; – = inactive; · = no result given. Shown are actives, neighbours in structure and some others; about 1.6% of the full set was active somewhere.

SMILES	PKA-R2B activ	HKDC1 inh	ATG4B inh	PKA-R1A activ	T cell modulator	PfG6PD inh	PfGluPho conf	others
CCN(CC)CC(C)(C)C(=O)/C=C/c1ccc(/C=C/C(=O)C(C)(C)CN(CC)CC)cc1	–	–	–	–	·	64	–
O=C(N/N=C\c1cccc(Cl)c1)c1ccc(Cn2cc(Br)c([N+](=O)[O-])n2)o1	–	–	–	–	–	–	·
N#Cc1cc2c([nH]c1=S)CCCC2	–	–	–	–	–	–	·
CC1CCc2nc3sc4c(c3c(N)c2C1)CCCC4 (stereo not drawn)	–	–	–	–	–	91.3	–
O=C1C2C(C(=O)N1/N=C/c1ccc([N+](=O)[O-])o1)C1C=CC2C12CC2 (stereo not drawn)	–	–	–	–	–	–	·
O=C(Nc1ccc(N2CCOCC2)c(Cl)c1)c1ccc(F)cc1	–	–	–	–	–	94	–
CCn1cc(C(=O)OCc2ccc(F)cc2)c(=O)c2ccc(C)nc21	–	–	–	–	–	–	·
O=[N+]([O-])c1ccc(COc2ccc(CN3CCCC3)cc2)cc1	–	–	–	–	·	–	·
Cc1ccc(-c2csc(NS(=O)(=O)c3cccc(F)c3)n2)o1	–	–	–	–	–	–	·
Cc1cccc(NC(=O)c2cc3ccccc3o2)c1	–	–	–	–	·	65.0	–
O=C(NNc1cccc(Cl)n1)Nc1ccc(Cl)cc1	–	–	–	–	–	–	·
COc1cccc(CN2CCNC(=O)C2CC(=O)NCC(C)(C)N2CCOCC2)c1OC (stereo not drawn)	–	–	–	–	–	–	·
COc1ccc(-c2cn(-c3ccccc3)nc2C(=O)O)cc1OC	–	–	–	–	–	–	·
COCCN1C(=O)/C(=C/c2ccc(Oc3ccc([N+](=O)[O-])cn3)c(OC)c2)SC1=Nc1ccccc1	–	–	–	–	–	–	·
C#CCOCCOCCOCCNc1nc(N2CCN(C(=O)CCCCCCCCCCNC(=O)Cn3cc(C[C@@H](C)O)nn3)CC2)nc(N2CCN(C(=O)CCCCCCCCCCNC(=O)[C@H](CCCCN)n3cc(C[C@@H](C)CC)nn3)CC2)n1	–	–	–	–	–	–	·
Cc1cc(O)c(C(C)C)cc1N=Cc1ccc([N+](=O)[O-])cc1	–	–	–	–	·	91	62	Diaph ctr 10uM=–;Diaph ctr 30uM=–
Cc1ccc(-n2sc3ccccc3c2=O)cc1	–	–	–	–	–	115	101	Diaph ctr 10uM=–;Diaph ctr 30uM=–
O=C(Nc1scc(-c2ccccc2)c1C(=O)O)c1ccc(F)cc1	–	–	–	–	–	–	·
CC1CCc2c(nc3sc4c(c3c2N)CCCC4)C1 (stereo not drawn)	–	–	–	–	–	94.5	57.2	Diaph ctr 10uM=51.0;Diaph ctr 30uM=–
O=C1CCN(c2ccccc2)N1	–	–	–	–	·	119.3	108.8	Diaph ctr 10uM=–;Diaph ctr 30uM=–
CC(C)c1cc(CN2C(C)COCC2C)cc(C(C)C)c1O (stereo not drawn)	–	–	–	–	·	–	·
CCN(CC)CCN1C(=O)C(=O)/C(=C(/O)c2ccc(S(=O)(=O)N3CCOCC3)cc2)C1c1ccc(C(C)C)cc1 (stereo not drawn)	–	–	–	–	–	–	·
O=C(CCN1C(=O)/C(=C\c2ccccc2)SC1=S)Nc1ccc(C(=O)O)cc1	–	–	–	–	–	–	·
COc1ccc(-n2c(C)cc(C(=O)CSc3nnc(-c4ccoc4C)n3C)c2C)cc1	–	–	–	–	–	67	–
CC1(C)CC(=O)C2=C(C1)NC(=S)C(C#N)C21CCCCC1 (stereo not drawn)	–	–	–	–	–	76	–
SMILES	PKA-R2B activ	HKDC1 inh	ATG4B inh	PKA-R1A activ	T cell modulator	PfG6PD inh	PfGluPho conf	others
CCC(C)C(=O)Nc1nc(-c2ccc3c(c2)NC(=O)CO3)cs1 (stereo not drawn)	–	–	–	–	–	64	–
N#CCN(CC#N)C(=O)C1c2ccccc2Oc2ccccc21	–	–	–	–	–	–	·
CC(=NNC(=S)N1CCN(c2ccccn2)CC1)c1nccs1	–	–	–	–	·	93	57	Diaph ctr 10uM=–;Diaph ctr 30uM=–
Cc1ccc(/C=C/C(=O)Nc2ccc(S(N)(=O)=O)cc2)o1	–	–	–	–	–	–	·
Oc1ccc(-c2cn3c(n2)SCC3)cc1O	–	–	–	–	–	63.2	89.4	Diaph ctr 10uM=–;Diaph ctr 30uM=–
O=[N+]([O-])c1ccc(CN2CCOCCOCCN(Cc3ccc([N+](=O)[O-])cc3)CCOCC2)cc1	–	–	–	–	–	62.2	–
Cc1cccc(NC(=S)N/N=C/c2cccc(O)c2)c1C	–	–	–	–	–	–	·
COC(=O)c1[nH]c2ccc(C)cc2c1NS(=O)(=O)c1ccc(F)c(C)c1	–	–	–	–	–	68	–
CC(C(=O)NCCN1C(=O)S/C(=C\c2cccnc2)C1=O)N1C(=O)c2ccccc2C1=O (stereo not drawn)	–	–	–	–	–	–	·
Cc1cccc(OCC(=O)Nc2ccc3c(c2)nc(CCN2CCN(c4ccccn4)CC2)n3C)c1	–	–	–	–	–	–	·
Nc1ccccc1SC(CC(=O)c1ccccc1)c1cccc([N+](=O)[O-])c1 (stereo not drawn)	–	·	·	–	·	70	–
O=C(Nc1ccccc1)OCCc1ccccn1	–	–	–	–	·	–	·
Clc1ccc2ncc(-c3nnnn3-c3ccccc3)c(-c3ccccc3)c2c1	–	–	–	–	–	–	·
Oc1ccccc1CNc1cccc2cccnc12	–	–	–	–	–	–	·
Cc1ccc(NC(=S)NNC(=O)Nc2ccccc2)cc1	–	–	–	–	–	–	·
Cc1ccc(C)n1-c1ccc(N(C)C)cc1	–	–	–	–	–	62.8	–
CCOC(=O)C1CCN(CC(=O)c2c(C)n(C)c3ccc(OC)cc23)CC1	–	–	–	–	–	–	·
COc1cc(OC)c(OC)cc1/C=C/c1ccnc2ccccc12	–	–	–	–	·	86.5	–
O=c1c2ccccc2sn1-c1ccc(Cl)cc1	–	·	·	–	·	126	106	Diaph ctr 10uM=–;Diaph ctr 30uM=–
CN(C)C(=S)NC(=S)Nc1ccc2ccccc2c1	–	–	–	–	·	70.8	–
CCCCN1C(C(=O)Nc2ncccn2)=C(O)c2ccccc2S1(=O)=O	–	–	–	–	–	–	·
Nc1ccc(Oc2ncccn2)cc1	–	–	–	–	–	66.3	–
O=C(Nc1ccc2c(c1)CCC2)c1cc2ccccc2o1	–	–	–	–	–	88.0	–
COC(=O)c1[nH]c2ccc(C)cc2c1NS(=O)(=O)c1ccc(F)cc1	–	–	–	–	–	68	–
COc1cccc(CNc2nc3nc(C)cc(=O)n3[nH]2)c1	–	–	–	–	–	–	·

Compound activity: PubChem, several laboratories
